Assay results published in ChEMBL document CHEMBL2021925, “In vitro antimycoplasmal activity of Citrus bergamia essential oil and its major components” (2012).

Columns and labels:
[1] = tested on: Mycoplasma fermentans; experiment: Antimycoplasmal activity against Mycoplasma fermentans Pg18 after 24 to 48 hrs by broth microdilution method; assay type: functional, Mycoplasmopsis fermentans
How it was run: (§1)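 Strains were grown in SP-4 broth and stored frozen at -80 C until testing. Broth microdilution with agent concentrations expressed as % v/v. MIC was the lowest concentration preventing the broth colour change when the growth-control tube changed: pH falling from 7.5 to 7.0 for M. fermentans, rising from 6.0 to 6.5 for M. hominis. Incubation was 24–48 h. Each strain was tested six times, plus six more times on different days. Growth and sterility controls were included.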

[2] = tested on: Mycoplasmoides pneumoniae; experiment: Antimycoplasmal activity against Mycoplasma pneumoniae M129 after 3 to 5 days by broth microdilution method
[3] = tested on: Metamycoplasma hominis; experiment: Antimycoplasmal activity against Mycoplasma hominis PG21 after 24 to 48 hrs by broth microdilution method; assay type: functional; how it was run: as §1

C=C(C)[C@H]1CC=C(C)CC1 [D-LIMONENE]
MIC90 [1]: 1 %v/v
MIC90 [2]: 0.03 %v/v
MIC50 [3]: 4 %v/v
MIC90 [3]: 8 %v/v

C=CC(C)(O)CCC=C(C)C (configuration not stated) [LINALOOL]
MIC90 [1]: 0.06 %v/v
MIC90 [2]: 0.015 %v/v
MIC50 [3]: 1 %v/v
MIC90 [3]: 1 %v/v

C=CC(C)(CCC=C(C)C)OC(C)=O (configuration not stated) [LINALYL ACETATE]
MIC90 [1]: 0.12 %v/v
MIC90 [2]: 0.015 %v/v
MIC50 [3]: 0.015 %v/v
MIC90 [3]: 0.015 %v/v
